Reference: ChEMBL document CHEMBL4261639, “Cell-Active Small Molecule Inhibitors of the DNA-Damage Repair Enzyme Poly(ADP-ribose) Glycohydrolase (PARG): Discovery and Optimization of Orally Bioavailable Quinazolinedione Sulfonamides” (J Med Chem, 2018)
Values after ≈ are worked out from the molar mass of the structure shown.

How the values were obtained:
[1] = Clearance in mouse liver microsomes
[2] = target: T1, Poly(ADP-ribose) glycohydrolase (Homo sapiens, UniProt Q86W56); experiment: Inhibition of human full length PARG using Bt-NAD ribosylated PARP1 substrate after 10 mins by TR-FRET assay
[3] = Clearance in human liver microsomes
[4] = target: T1, Poly(ADP-ribose) glycohydrolase; experiment: Inhibition of PARG in human HeLa cells assessed as induction of MMS-induced PAR chains preincubated for 1 hr followed by MMS addition and measured after 1 hr by Alexofluor 488-conjugated secondary antibody and Hoechst 33342 staining based assay; format: cell-based
In short: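 Acute (1 h) cell-based proof-of-mechanism assay measuring persistence of PAR chains, i.e. blockade of PARG-mediated PAR degradation, across a dose range. EC50 values are means of at least 4 independent measurements, with standard deviations.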

[5] = Oral bioavailability in CD1 mouse at 5 mg/kg administered as single dose by LC-MS/MS analysis; format: ADME, organism-based; conditions: in vivo
In short: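 Male CD-1 mice (n = 2) were dosed orally at a nominal 5 mg/kg, with a separate intravenous group (n = 2) at a nominal 1 mg/kg for comparison.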

[6] = tested on: PARG (human, full length); experiment: Selectivity ratio of cytotoxicity for human HeLa cells to EC50 for human full length PARG; format: toxicity, cell-based
Cytochrome P450 3A4 = Cytochrome P450 3A4 (Homo sapiens, UniProt P08684); experiment: Inhibition of CYP3A4 (unknown origin); format: ADME
[7] = AUC in CD1 mouse at 1 mg/kg, iv administered as single dose by LC-MS/MS analysis; format: ADME, organism-based; conditions: in vivo
In short: (§1)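 Male CD-1 mice (n = 2) received a single intravenous dose at a nominal 1 mg/kg.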

[8] = Efflux ratio of apparent permeability in human Caco2 cells; conditions: Caco-2
Cytochrome P450 2C9 = Cytochrome P450 2C9 (Homo sapiens, UniProt P11712); experiment: Inhibition of CYP2C9 (unknown origin); format: ADME
[9] = Volume of distribution in CD1 mouse at 1 mg/kg, iv administered as single dose by LC-MS/MS analysis; format: ADME, organism-based; conditions: in vivo; in short: as §1
[10] = Solubility of the compound; format: physicochemical
[11] = Half life in CD1 mouse at 1 mg/kg, iv administered as single dose by LC-MS/MS analysis; format: ADME, organism-based; conditions: in vivo; in short: as §1
[12] = Apparent permeability across apical to basolateral side in human Caco2 cells; format: ADME, cell-based; conditions: Caco-2
[13] = Clearance in mouse hepatocytes assessed per million cells
[14] = Clearance in CD1 mouse at 1 mg/kg, iv administered as single dose by LC-MS/MS analysis; format: ADME, organism-based; conditions: in vivo; in short: as §1
CYP1A = target: T2, CYP1A (Homo sapiens, UniProt P04798+P05177); experiment: Inhibition of CYP1A (unknown origin); format: ADME, protein assay
T2 sequence (P04798 whole entry): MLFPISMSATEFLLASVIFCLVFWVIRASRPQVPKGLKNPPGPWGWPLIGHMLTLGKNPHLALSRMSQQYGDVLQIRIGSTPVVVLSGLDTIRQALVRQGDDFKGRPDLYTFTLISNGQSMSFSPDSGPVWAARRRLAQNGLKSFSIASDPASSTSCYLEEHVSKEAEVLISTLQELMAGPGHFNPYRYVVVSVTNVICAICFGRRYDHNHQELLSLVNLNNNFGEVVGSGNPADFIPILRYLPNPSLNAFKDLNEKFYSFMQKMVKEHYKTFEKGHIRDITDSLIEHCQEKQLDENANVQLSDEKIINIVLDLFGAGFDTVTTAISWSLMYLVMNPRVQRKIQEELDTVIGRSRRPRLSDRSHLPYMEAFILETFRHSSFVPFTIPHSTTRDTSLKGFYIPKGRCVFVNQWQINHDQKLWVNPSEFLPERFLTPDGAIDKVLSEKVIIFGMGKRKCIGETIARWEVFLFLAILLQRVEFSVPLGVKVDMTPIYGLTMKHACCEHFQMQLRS
T2 sequence (P05177 whole entry): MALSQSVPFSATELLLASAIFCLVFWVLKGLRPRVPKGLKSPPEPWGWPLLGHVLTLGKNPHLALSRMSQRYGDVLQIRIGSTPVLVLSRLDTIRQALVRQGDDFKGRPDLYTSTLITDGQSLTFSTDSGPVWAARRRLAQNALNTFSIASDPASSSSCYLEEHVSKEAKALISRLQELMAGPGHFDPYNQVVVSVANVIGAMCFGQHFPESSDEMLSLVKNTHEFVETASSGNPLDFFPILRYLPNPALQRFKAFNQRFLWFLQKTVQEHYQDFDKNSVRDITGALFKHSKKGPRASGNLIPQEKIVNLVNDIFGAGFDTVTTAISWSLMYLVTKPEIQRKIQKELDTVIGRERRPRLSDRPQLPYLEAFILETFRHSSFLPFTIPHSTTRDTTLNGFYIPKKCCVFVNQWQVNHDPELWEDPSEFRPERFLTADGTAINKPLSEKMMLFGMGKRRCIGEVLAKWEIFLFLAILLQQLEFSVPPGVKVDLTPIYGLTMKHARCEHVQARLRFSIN

Cytochrome P450 2C19 = Cytochrome P450 2C19 (Homo sapiens, UniProt P33261); experiment: Inhibition of CYP2C19 (unknown origin); format: ADME
Cytochrome P450 2D6 = Cytochrome P450 2D6 (Homo sapiens, UniProt P10635); experiment: Inhibition of CYP2D6 (unknown origin); format: ADME
[15] = Partition coefficient, log D of compound at pH 7.4; format: physicochemical; conditions: octanol/water
HeLa = experiment: Cytotoxicity against human HeLa cells after 72 hrs by Hoechst 33342 staining based assay; format: cell-based
[16] = Solubility of the compound by turbidimetric method; format: physicochemical
[17] = target: Poly [ADP-ribose] polymerase 1 (Homo sapiens, UniProt P09874); experiment: Inhibition of human PARP1 expressed in Escherichia coli using activated DNA as substrate after 60 mins by peroxy glow reagent A/B based assay
[18] = target: T3, ADP-ribosylhydrolase ARH3 (Homo sapiens, UniProt Q9NX46); experiment: Inhibition of human full length C-terminus His-tagged ARH3 expressed in Escherichia coli using Bt-NAD ribosylated PARP1 substrate after 30 mins by TR-FRET assay
T3 sequence (Q9NX46 whole entry): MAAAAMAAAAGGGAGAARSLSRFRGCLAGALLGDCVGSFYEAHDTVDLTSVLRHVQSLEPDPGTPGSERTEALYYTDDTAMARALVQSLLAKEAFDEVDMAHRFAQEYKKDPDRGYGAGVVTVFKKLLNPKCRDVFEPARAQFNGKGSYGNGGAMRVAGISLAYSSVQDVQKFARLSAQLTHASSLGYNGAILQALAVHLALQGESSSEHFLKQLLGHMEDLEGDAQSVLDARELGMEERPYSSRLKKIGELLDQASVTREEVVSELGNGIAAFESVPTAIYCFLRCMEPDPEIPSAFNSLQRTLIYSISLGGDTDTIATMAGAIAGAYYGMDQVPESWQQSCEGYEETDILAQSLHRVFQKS

T1 sequence (Q86W56 whole entry): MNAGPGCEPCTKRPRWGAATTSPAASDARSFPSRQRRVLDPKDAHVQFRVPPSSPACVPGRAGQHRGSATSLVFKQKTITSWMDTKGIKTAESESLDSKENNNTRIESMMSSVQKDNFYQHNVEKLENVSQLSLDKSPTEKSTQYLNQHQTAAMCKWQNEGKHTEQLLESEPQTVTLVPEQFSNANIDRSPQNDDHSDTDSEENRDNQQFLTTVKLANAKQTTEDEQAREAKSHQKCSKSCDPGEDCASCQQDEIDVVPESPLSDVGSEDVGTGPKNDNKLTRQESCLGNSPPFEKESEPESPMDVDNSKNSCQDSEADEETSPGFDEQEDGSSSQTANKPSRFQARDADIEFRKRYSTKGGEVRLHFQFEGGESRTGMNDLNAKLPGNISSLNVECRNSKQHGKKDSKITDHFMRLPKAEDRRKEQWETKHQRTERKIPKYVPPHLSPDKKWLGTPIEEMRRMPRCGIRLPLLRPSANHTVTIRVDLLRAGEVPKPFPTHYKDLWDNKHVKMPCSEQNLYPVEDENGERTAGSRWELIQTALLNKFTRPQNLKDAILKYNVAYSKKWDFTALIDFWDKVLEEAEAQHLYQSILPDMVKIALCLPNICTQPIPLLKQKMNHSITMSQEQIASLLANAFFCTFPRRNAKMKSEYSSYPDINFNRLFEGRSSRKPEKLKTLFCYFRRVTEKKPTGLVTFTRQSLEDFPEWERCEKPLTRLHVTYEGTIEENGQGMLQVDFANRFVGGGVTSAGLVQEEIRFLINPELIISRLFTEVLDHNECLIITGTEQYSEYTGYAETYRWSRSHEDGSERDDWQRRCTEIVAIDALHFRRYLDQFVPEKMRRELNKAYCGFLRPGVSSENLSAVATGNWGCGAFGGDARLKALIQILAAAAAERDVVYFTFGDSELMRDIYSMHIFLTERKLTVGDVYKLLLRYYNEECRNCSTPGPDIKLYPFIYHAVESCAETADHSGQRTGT
Sequence of Poly [ADP-ribose] polymerase 1 (P09874 whole entry): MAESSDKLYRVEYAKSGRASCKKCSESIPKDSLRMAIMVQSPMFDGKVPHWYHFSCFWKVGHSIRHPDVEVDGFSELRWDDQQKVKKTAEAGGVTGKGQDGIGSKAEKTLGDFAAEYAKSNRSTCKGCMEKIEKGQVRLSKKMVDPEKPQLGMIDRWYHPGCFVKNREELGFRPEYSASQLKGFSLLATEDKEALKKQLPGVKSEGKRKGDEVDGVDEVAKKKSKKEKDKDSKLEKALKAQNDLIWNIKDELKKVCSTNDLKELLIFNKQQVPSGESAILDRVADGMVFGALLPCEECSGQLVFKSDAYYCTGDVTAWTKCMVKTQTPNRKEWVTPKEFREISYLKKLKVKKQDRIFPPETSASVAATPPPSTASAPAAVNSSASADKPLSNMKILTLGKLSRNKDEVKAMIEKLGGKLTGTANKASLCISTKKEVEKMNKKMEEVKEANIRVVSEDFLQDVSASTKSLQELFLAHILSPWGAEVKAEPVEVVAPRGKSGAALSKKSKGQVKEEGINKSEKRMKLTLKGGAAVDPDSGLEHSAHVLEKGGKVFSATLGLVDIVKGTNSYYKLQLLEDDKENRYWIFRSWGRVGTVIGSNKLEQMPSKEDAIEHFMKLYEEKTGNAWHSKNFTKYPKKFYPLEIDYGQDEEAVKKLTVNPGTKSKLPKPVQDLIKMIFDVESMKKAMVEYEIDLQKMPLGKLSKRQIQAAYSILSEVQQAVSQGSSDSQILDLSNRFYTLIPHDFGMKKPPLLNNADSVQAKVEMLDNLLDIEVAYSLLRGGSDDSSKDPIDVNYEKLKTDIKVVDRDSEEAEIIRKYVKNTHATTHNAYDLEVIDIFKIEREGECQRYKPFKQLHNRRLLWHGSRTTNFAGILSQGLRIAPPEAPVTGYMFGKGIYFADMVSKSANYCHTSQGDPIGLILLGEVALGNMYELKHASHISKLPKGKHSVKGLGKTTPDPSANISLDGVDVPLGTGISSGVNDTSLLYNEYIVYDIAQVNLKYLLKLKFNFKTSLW
Sequence of Cytochrome P450 2C19 (P33261 whole entry): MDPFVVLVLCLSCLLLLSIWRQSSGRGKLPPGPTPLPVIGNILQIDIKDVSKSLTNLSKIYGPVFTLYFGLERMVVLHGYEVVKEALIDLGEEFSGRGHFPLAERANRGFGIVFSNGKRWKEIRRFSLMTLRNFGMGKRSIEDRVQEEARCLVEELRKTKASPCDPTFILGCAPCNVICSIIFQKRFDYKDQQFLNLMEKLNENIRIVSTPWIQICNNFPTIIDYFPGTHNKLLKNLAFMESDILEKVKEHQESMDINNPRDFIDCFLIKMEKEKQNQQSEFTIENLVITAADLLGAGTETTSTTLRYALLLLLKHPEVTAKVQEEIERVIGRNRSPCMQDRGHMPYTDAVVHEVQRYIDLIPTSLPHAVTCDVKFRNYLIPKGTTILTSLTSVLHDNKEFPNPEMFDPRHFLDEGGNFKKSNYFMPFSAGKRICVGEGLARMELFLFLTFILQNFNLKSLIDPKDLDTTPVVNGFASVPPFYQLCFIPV
Sequence of Cytochrome P450 3A4 (P08684 whole entry): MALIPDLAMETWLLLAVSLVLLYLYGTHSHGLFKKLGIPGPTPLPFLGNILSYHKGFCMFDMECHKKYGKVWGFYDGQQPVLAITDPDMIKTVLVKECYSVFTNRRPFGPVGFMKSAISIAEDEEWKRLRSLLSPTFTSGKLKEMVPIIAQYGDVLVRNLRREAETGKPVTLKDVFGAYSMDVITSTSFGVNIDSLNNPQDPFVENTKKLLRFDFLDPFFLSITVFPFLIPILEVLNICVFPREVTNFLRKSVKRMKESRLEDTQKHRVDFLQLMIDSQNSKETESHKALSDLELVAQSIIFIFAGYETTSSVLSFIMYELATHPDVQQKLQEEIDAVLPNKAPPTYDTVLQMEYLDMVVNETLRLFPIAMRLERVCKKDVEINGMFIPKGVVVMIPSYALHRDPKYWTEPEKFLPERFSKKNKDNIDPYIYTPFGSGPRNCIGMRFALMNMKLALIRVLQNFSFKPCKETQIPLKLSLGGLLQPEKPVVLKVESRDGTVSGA
Sequence of Cytochrome P450 2C9 (P11712 whole entry): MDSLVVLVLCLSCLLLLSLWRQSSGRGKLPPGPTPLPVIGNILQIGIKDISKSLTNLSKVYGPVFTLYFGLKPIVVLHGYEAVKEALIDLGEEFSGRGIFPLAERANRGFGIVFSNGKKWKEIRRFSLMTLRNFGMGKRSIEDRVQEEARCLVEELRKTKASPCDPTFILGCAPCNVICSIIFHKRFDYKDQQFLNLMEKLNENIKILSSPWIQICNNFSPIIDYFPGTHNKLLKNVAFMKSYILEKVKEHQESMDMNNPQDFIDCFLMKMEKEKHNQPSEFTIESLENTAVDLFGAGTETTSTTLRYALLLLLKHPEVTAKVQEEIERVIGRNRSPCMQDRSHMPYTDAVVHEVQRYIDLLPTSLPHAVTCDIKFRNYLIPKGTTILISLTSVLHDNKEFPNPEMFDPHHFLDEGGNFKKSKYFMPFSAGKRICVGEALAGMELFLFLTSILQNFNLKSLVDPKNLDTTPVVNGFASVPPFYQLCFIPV
Sequence of Cytochrome P450 2D6 (P10635 whole entry): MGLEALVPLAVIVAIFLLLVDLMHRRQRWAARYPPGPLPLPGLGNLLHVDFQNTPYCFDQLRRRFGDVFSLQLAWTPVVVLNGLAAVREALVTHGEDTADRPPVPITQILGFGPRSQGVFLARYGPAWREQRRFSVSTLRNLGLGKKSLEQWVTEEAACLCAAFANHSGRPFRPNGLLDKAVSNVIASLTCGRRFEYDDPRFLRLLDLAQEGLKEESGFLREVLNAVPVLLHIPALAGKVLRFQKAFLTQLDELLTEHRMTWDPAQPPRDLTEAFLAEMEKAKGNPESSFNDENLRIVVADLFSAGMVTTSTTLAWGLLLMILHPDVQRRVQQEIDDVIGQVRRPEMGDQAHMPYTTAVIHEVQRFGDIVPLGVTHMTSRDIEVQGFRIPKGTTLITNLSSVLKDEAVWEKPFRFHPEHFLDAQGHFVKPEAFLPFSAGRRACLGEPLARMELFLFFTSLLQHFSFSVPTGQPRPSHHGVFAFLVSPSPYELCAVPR

Row | SMILES | microsomal CLint [1] [µL/min/mg] | EC50 [2] [nM] | microsomal CLint [3] [µL/min/mg] | EC50 [4] [nM] | other results
1 | CC1(NS(=O)(=O)c2ccc3c(c2)c(=O)n(CC#N)c(=O)n3CC2CC2)CC1 | 36 | 270 | 17 | 1100 | –
2 | Cc1cc(Cn2c(=O)n(CC#N)c(=O)c3cc(S(=O)(=O)NC4(C)CC4)ccc32)n(C)n1 | – | 280 | 20 | 560 | –
3 | CCn1c(=O)n(Cc2cc(C)no2)c(=O)c2cc(S(=O)(=O)NC3(C)CC3)ccc21 | – | 330 | 26 | 120 | –
4 | Cc1cc(Cn2c(=O)c3cc(S(=O)(=O)NC4(C)CC4)ccc3n(CC3COC3)c2=O)on1 | 22 | 340 | 19 | 280 | bioavailability [5]: 25%; selectivity ratio [6]: > 100; IC50 (Cytochrome P450 3A4): > 25000 nM; AUC [7]: 90 ng·h/mL; efflux ratio [8]: 21; IC50 (Cytochrome P450 2C9): > 25000 nM; Vd [9]: 2.5 L/kg; solubility [10]: > 100 µM; half-life [11]: 12 min; Papp A→B [12]: 1.9 ×10⁻⁶ cm/s; hepatocyte CLint [13]: 25 µL/min/1e6 cells; clearance [14]: 167 mL/min/kg; IC50 (CYP1A): > 25000 nM; IC50 (Cytochrome P450 2C19): > 25000 nM; IC50 (Cytochrome P450 2D6): > 25000 nM
5 | Cn1cc(Cn2c(=O)c3cc(S(=O)(=O)NC4(C)CC4)ccc3n(CC3COC3)c2=O)cn1 | 16 | 69 | 9.2 | 250 | bioavailability [5]: 41%; selectivity ratio [6]: > 100; IC50 (Cytochrome P450 3A4): > 10000 nM; AUC [7]: 250 ng·h/mL; efflux ratio [8]: 34; IC50 (Cytochrome P450 2C9): > 10000 nM; Vd [9]: 1.4 L/kg; solubility [10]: > 100 µM; half-life [11]: 22 min; Papp A→B [12]: 1 ×10⁻⁶ cm/s; hepatocyte CLint [13]: 24 µL/min/1e6 cells; clearance [14]: 66.7 mL/min/kg; IC50 (CYP1A): > 10000 nM; IC50 (Cytochrome P450 2C19): > 10000 nM; IC50 (Cytochrome P450 2D6): > 10000 nM
6 | Cc1cc(Cn2c(=O)c3cc(S(=O)(=O)NC4(C)CC4)ccc3n(CC3CC3)c2=O)on1 | – | 55 | 80 | 49 | –
7 | Cc1cc(Cn2c(=O)n(Cc3cnc(C)s3)c(=O)c3cc(S(=O)(=O)NC4(C)CC4)ccc32)n(C)n1 | – | 26 | 79 | 37 | selectivity ratio [6]: > 100
8 | C#CCn1c(=O)n(CC#N)c(=O)c2cc(S(=O)(=O)NC3(C)CC3)ccc21 | 63 | 250 | 10 | 270 | –
9 | CCn1c(=O)n(Cc2nnc(C)s2)c(=O)c2cc(S(=O)(=O)NC3(C)CC3)ccc21 | 30 | 240 | 17 | 120 | –
10 | Cn1c(=O)c2cc(S(=O)(=O)NC3(C)CC3)ccc2n(C)c1=O | – | 3900 | – | 1800 | logD [15]: 1.73; Activity (HeLa): > 30 µM; solubility kinetic [16]: > 100 µM
11 | C#CCn1c(=O)n(Cc2cnc(C)s2)c(=O)c2cc(S(=O)(=O)NC3(C)CC3)ccc21 | – | 45 | 100 | 82 | –
12 | CC(C)(C)NS(=O)(=O)c1ccc2c(c1)C(=O)c1ccccc1C2=O | – | 81000 | – | 30000 | Activity (HeLa): 16 µM; solubility kinetic [16]: 20 µM (≈ 6.87 µg/mL)
13 | Cc1ncc(Cn2c(=O)c3cc(S(=O)(=O)NC4(C)CC4)ccc3n(Cc3sc(C)nc3C)c2=O)s1 | – | 4.8 | 140 | 9.2 | –
14 | Cn1c(=O)c2cc(S(=O)(=O)NC3(C)CC3)ccc2n(CC2CC2)c1=O | – | 440 | – | 620 | selectivity ratio [6]: > 100; EC50 [17]: > 150000 nM; EC50 [18]: > 100000 nM
15 | Cc1ncc(Cn2c(=O)c3cc(S(=O)(=O)NC4(C)CC4)ccc3n(CC3CC3)c2=O)s1 | – | 19 | 160 | 28 | EC50 [17]: > 150000 nM; EC50 [18]: > 100000 nM
16 | Cc1cc(Cn2c(=O)n(Cc3nnc(C)s3)c(=O)c3cc(S(=O)(=O)NC4(C)CC4)ccc32)n(C)n1 | 35 | 64 | 15 | 270 | –
17 | Cc1cc(Cn2c(=O)n(Cc3cnn(C)c3)c(=O)c3cc(S(=O)(=O)NC4(C)CC4)ccc32)n(C)n1 | – | 23 | 34 | 88 | selectivity ratio [6]: > 100; EC50 [17]: > 150000 nM; EC50 [18]: > 100000 nM
18 | C#CCn1c(=O)n(Cc2cc(C)no2)c(=O)c2cc(S(=O)(=O)NC3(C)CC3)ccc21 | – | 100 | 72 | 76 | –
19 | Cc1cc(Cn2c(=O)c3cc(S(=O)(=O)NC4(C)CC4)ccc3n(Cc3cc(C)nn3C)c2=O)on1 | – | 38 | 37 | 120 | –
